The source made the active and inactive calls. The calls are words filed in the database; no cut-off is given here.
What was measured:
[1] = Cytotoxicity against human HL-7702 cells at 10 uM after 24 hrs by MTT assay; format: cell-based; details: l02, 24 h
Method in brief: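 HL-7702 cells, 5000 per well, in 1640 medium with 5% heat-inactivated serum, 37 °C, 5% CO₂. Compounds in DMSO, diluted in medium to final 10 µM, applied for 24 h. MTT (5 mg/ml in 0.9% NaCl) added for 3 h, then cells dissolved in DMSO and absorbance read at 570 nm.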

RAW264.7 [2] = test: Antiinflammatory activity in mouse RAW264.7 cells assessed as inhibition of LPS-induced IL-6 release pretreated at 10 uM for 2 hrs prior LPS challenge measured after 22 hrs post challenge by ELISA; format: functional
Method in brief: (§1)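 RAW 264.7 cells plated at 4.0 × 10⁵ per plate overnight (37 °C, 5% CO₂). Pretreated 2 h, then stimulated with LPS 0.5 µg/ml (in PBS) for 22 h. Medium TNF-α and IL-6 measured by ELISA, normalized to total cell protein (Bio-Rad assay) and expressed as percent of LPS control. Mean ± SE, 3–5 independent experiments.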

RAW264.7 [3] = test: Antiinflammatory activity in mouse RAW264.7 cells assessed as inhibition of LPS-induced IL-1beta gene expression pretreated at 10 uM for 2 hrs prior LPS challenge measured after 6 hrs post challenge by RT-qPCR analysis; format: functional, cell-based
Method in brief: (§2)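 RAW 264.7 cells in DMEM with 10% FBS, plated at 4.0 × 10⁵ per plate overnight at 37 °C, 5% CO₂. Pretreatment 2 h, then LPS 0.5 µg/ml for 6 h. IL-6, TNF-α and IL-1β mRNA quantified by RT-qPCR, normalized to β-actin mRNA and expressed as ratio to DMSO. Mean ± SD of 3–5 independent experiments.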

RAW264.7 [4] = test: Antiinflammatory activity in mouse RAW264.7 cells assessed as inhibition of LPS-induced TNF-alpha gene expression pretreated at 10 uM for 2 hrs prior LPS challenge measured after 6 hrs post challenge by RT-qPCR analysis; format: functional, cell-based; method in brief: as §2
RAW264.7 [5] = test: Antiinflammatory activity in mouse RAW264.7 cells assessed as inhibition of LPS-induced IL-6 gene expression pretreated at 10 uM for 2 hrs prior LPS challenge measured after 6 hrs post challenge by RT-qPCR analysis; format: functional, cell-based; method in brief: as §2
RAW264.7 [6] = test: Antiinflammatory activity in mouse RAW264.7 cells assessed as inhibition of LPS-induced IL-6 release pretreated for 2 hrs prior LPS challenge measured after 22 hrs post challenge by ELISA; format: functional, cell-based
Method in brief: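 Dose series in RAW 264.7 cells: pretreatment at 1.1, 3.3 and 10 µM for 2 h, then LPS 0.5 µg/ml for 22 h. Medium IL-6 determined by ELISA and normalized to total protein.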

[7] = tested on: Peritoneal macrophage cell; test: Antiinflammatory activity in mouse peritoneal macrophages assessed as inhibition of LPS-induced IL6 protein expression pretreated for 2 hrs prior LPS challenge measured after 22 hrs post challenge by ELISA; format: functional, cell-based
Method in brief: (§3)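 Peritoneal macrophages from ICR mice elicited by i.p. thioglycollate, collected by lavage with PBS containing 30 mM EDTA, in RPMI-1640, nonadherent cells washed off at 3 h. Plated at 4.0 × 10⁵ per 35 mm plate. Pretreatment 2 h, then LPS 0.5 µg/ml for 22 h. IL-6 and TNF-α in medium measured by ELISA, normalized to total protein. 3 independent experiments.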

[8] = tested on: Peritoneal macrophage cell; test: Antiinflammatory activity in mouse peritoneal macrophages assessed as inhibition of LPS-induced TNFalpha protein expression pretreated for 2 hrs prior LPS challenge measured after 22 hrs post challenge by ELISA; format: functional, cell-based; method in brief: as §3
Mus musculus = test: Antiinflammatory activity in C57BL/6 mouse sepsis model assessed as increase in survival rate at 10 mg/kg, iv administered 15 mins prior LPS-challenge measured after 7 days; format: functional
Method in brief: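 Male C57BL/6 mice (18–22 g) were dosed i.v. 15 min before i.p. LPS at 20 mg/kg. Drug solution was 2 mg/ml in macrogol 15 hydroxystearate (5–10%), with or without medium-chain triglycerides (0.5–2%). Controls received vehicle (10% solubilizer, 2% MCT). Survival was recorded every 12 h for 7 days; n = 9 per group.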

[9] = Chemical stability of the compound in phosphate buffer at pH 7.4 at 20 uM up to 25 mins by UV-visible absorption spectrum assay; format: physicochemical; details: pH 7.4, 25 min
RAW264.7 [10] = test: Antiinflammatory activity in mouse RAW264.7 cells assessed as inhibition of LPS-induced TNFalpha release pretreated at 10 uM for 2 hrs prior LPS challenge measured after 22 hrs post challenge by ELISA; format: functional; method in brief: as §1
[11] = Chemical stability of the compound in phosphate buffer at pH 7.4 assessed as compound degradation at 20 uM up to 25 mins by UV-visible absorption spectrum assay; format: physicochemical; details: read-out: Drug degradation

Structure (SMILES)	Activity [1]	inhibition at 10 µM (RAW264.7 [2])	other results
C=CCc1cc(/C=C/C(=O)/C=C/c2cccc(Br)c2)ccc1OC	Non-toxic	20%	–
C=CCc1cc(/C=C/C(=O)/C=C/c2ccc(OC(C)(C)C)cc2)ccc1OC	Non-toxic	20%	–
COc1cc(/C=C/C(=O)/C=C/c2ccc(OCC=C(C)C)c(OC)c2)ccc1OCC=C(C)C	Non-toxic	20%	–
C=CCc1cc(/C=C/C(=O)/C=C/c2c(F)cccc2Br)ccc1OC	Non-toxic	20%	–
C=CCc1cc(/C=C/C(=O)/C=C/c2ccc([N+](=O)[O-])cc2)ccc1O	Non-toxic	20%	–
C=CCc1cc(/C=C/C(=O)/C=C/c2ccc(OC)c(OC)c2)ccc1O	Non-toxic	20%	inhibition (RAW264.7 [3]): Active; inhibition (RAW264.7 [4]): Active; inhibition (RAW264.7 [5]): Active; inhibition (RAW264.7 [6]): Dose-dependent effect
C=CCc1cc(/C=C/C(=O)/C=C/c2cc(Br)ccc2Br)ccc1OC	Non-toxic	91.1%	inhibition [7]: Dose-dependent effect; inhibition [8]: Dose-dependent effect; survival at 10 mg/kg (Mus musculus): 45%; Stability [9]: Stable; inhibition (RAW264.7 [3]): Active; inhibition (RAW264.7 [4]): Active; inhibition (RAW264.7 [5]): Active; inhibition at 10 µM (RAW264.7 [10]): 67.5%; inhibition (RAW264.7 [6]): Dose-dependent effect
CC(C)=CCOc1ccc(/C=C2\CC/C(=C\c3ccc(OCC=C(C)C)cc3O)C2=O)c(O)c1	Non-toxic	20%	–
C=CCOc1ccc(/C=C/C(=O)/C=C/c2ccc(OCC=C)cc2)cc1	Non-toxic	–	–
C=CCOc1ccc(/C=C/C(=O)/C=C/c2ccc(OC)c(CC=C)c2)cc1	Non-toxic	20%	–
C=CCc1cc(/C=C/C(=O)/C=C/c2ccc(C(F)(F)F)cc2)ccc1OC	Non-toxic	20%	–
CC(C)=CCOc1ccc(/C=C2\CCC/C(=C\c3ccc(OCC=C(C)C)cc3)C2=O)cc1	Non-toxic	20%	–
C=CCc1cc(/C=C/C(=O)/C=C/c2ccc(Br)cc2)ccc1OC	Non-toxic	20%	–
C=CCc1cc(/C=C/C(=O)/C=C/c2ccc(N3CCOCC3)cc2)ccc1OC	Non-toxic	20%	inhibition (RAW264.7 [3]): Active; inhibition (RAW264.7 [4]): Active; inhibition (RAW264.7 [5]): Active; inhibition (RAW264.7 [6]): Dose-dependent effect
C=CCc1cc(/C=C/C(=O)/C=C/c2ccc(O)c(CC=C)c2)ccc1O	Non-toxic	96.4%	Stability [9]: Stable; inhibition (RAW264.7 [3]): Active; inhibition (RAW264.7 [4]): Active; inhibition (RAW264.7 [5]): Active; inhibition (RAW264.7 [10]): Active; inhibition (RAW264.7 [6]): Dose-dependent effect
C=CCc1cc(/C=C2\CC/C(=C\c3ccc(O)c(CC=C)c3)C2=O)ccc1O	Non-toxic	20%	–
C=CCc1cc(/C=C/C(=O)/C=C/c2ccc(OC)c(OC)c2)ccc1OC	Non-toxic	20%	–

Structure (SMILES)	Activity [1]	inhibition at 10 µM (RAW264.7 [2])	other results
C=CCc1cc(/C=C/C(=O)/C=C/c2cc(F)ccc2Br)ccc1OC	Non-toxic	20%	Stability [9]: Stable; inhibition (RAW264.7 [3]): Active; inhibition (RAW264.7 [4]): Active; inhibition (RAW264.7 [5]): Active; inhibition (RAW264.7 [10]): Active; inhibition (RAW264.7 [6]): Dose-dependent effect
C=CCOc1ccc(/C=C/C(=O)/C=C/c2ccc(F)cc2)c(O)c1	Non-toxic	20%	–
C=CCc1cc(/C=C/C(=O)/C=C/c2ccc(N3CCCCC3)cc2)ccc1OC	Non-toxic	20%	–
C=CCOc1ccc(/C=C/C(=O)/C=C/c2ccc(OC)c(OC)c2)cc1	Non-toxic	–	–
C=CCc1cc(/C=C/C(=O)/C=C/c2cc(OC)c(OC)cc2OC)ccc1OC	Non-toxic	20%	inhibition (RAW264.7 [3]): Active; inhibition (RAW264.7 [4]): Active; inhibition (RAW264.7 [5]): Active; inhibition (RAW264.7 [10]): Active; inhibition (RAW264.7 [6]): Dose-dependent effect
C=CCc1cc(/C=C/C(=O)/C=C/c2cc(F)ccc2F)ccc1OC	Non-toxic	–	–
C=CCc1cc(/C=C/C(=O)/C=C/c2ccc3ccccc3c2)ccc1OC	Non-toxic	20%	–
C=CCc1cc(/C=C/C(=O)/C=C/c2ccccc2Cl)ccc1OC	Non-toxic	20%	–
COc1cc(/C=C/C(=O)CC(=O)/C=C/c2ccc(O)c(OC)c2)ccc1O [CURCUMIN]	Non-toxic	20%	degraded at 25 min, 20 µM [11]: > 45%; inhibition (RAW264.7 [3]): Active; inhibition (RAW264.7 [4]): Active; inhibition (RAW264.7 [5]): Active
C=CCc1cc(/C=C/C(=O)/C=C/c2ccccc2C(F)(F)F)ccc1OC	Non-toxic	–	–
C=CCc1cc(/C=C/C(=O)/C=C/c2cccc(Cl)c2Cl)ccc1OC	Non-toxic	20%	–
COc1ccc(/C=C/C(=O)/C=C/c2ccc(OCC=C(C)C)cc2)cc1OC	Non-toxic	20%	–
C=CCc1cc(/C=C/C(=O)/C=C/c2cc(F)ccc2OC)ccc1OC	Non-toxic	20%	–
COc1cc(/C=C2\CC/C(=C\c3ccc(OCC=C(C)C)c(OC)c3)C2=O)ccc1OCC=C(C)C	Non-toxic	20%	–
CC(C)=CCOc1ccc(/C=C/C(=O)/C=C/c2ccc(OCC=C(C)C)cc2)cc1	Non-toxic	–	–
C=CCc1cc(/C=C/C(=O)/C=C/c2ccc(N(C)C)cc2)ccc1OC	Non-toxic	20%	–
C=CCc1cc(/C=C2\CC/C(=C\c3ccc(OC4CCCCO4)c(CC=C)c3)C2=O)ccc1OC1CCCCO1 (stereo not given)	Non-toxic	–	–
